Source: PubChem (several laboratories)
Hits are enriched below; roughly 3.7% of the tested compounds scored in any of these assays.
KCC2 mod = KCC2 cotransporter modulators, thallium flux, primary screen, cell-based, HEK293 KCC2, FluoZin-2 fluorescence, MLSMR; Solute carrier family 12 member 5 (Homo sapiens), Q9H2X9; KCC2 cells, thallium flux FluoZin-2 fluorescence; B-score of Tl+ flux slope (higher = more flux/activation; lower = inhibition) at 10 µM; actives 2.2% (n = 190,000); AID 1456, 2008;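 active means thallium flux slope and its plate-corrected score both differing from the plate sample mean at a set confidence after two filtering rounds, in either direction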;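 further: slope of fluorescence scaled to starting intensity during 10 to 20 s after thallium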
bCat nuc transl = modulators of beta-catenin nuclear translocation, primary screen, imaging, HeLa cells, immunofluorescence, high-content. nuclear translocation activity, % at 5 µM. actives 0.3% (n = 190,000);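 active means nuclear translocation activity above 50% at 5 µM, with a well cell count of 50 or more; inconclusive means wells under 50 cells across six images, flagged as toxic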;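 further: per-cell ratio of nuclear to cytoplasmic median beta-catenin stain intensity; plate controls were DMSO negative control for no effect and GSK-3 inhibitor IX positive control for full effect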
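Test system: human HeLa cell line; Doses: 5 µM primary, 0.02–20 µM confirmation; Incubation: 24 h compound exposure, 37°C; Detection: beta-catenin immunofluorescence imaging with DAPI; Read-out: beta-catenin nuclear/cytoplasmic ratio, % activation.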
MT stabilize HCS = microtubule stabilizers in HeLa cells, primary screen, imaging, high-content imaging; AID 2205, 2009; HeLa tubulin immunostaining HCS, 24 h; share of cells brighter than vehicle mean+2SD; actives 0.83% (n = 200,000); % tubulin-high responders, % at 10 µM;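 active means plate Z-score above 3 for both tubulin-high and condensed-nucleus cell shares, with cell loss under 80%, at 10 µM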;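 further: anti alpha tubulin signal scored within the nucleus-defined area of each cell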
ROMK mod = ROMK potassium channel modulators, primary screen, cell-based, thallium flux, MLSMR library. B-score at 10 µM. ATP-sensitive inward rectifier potassium channel 1 (Homo sapiens), P48048. Tet-inducible ROMK, thallium flux fluorescence; actives lie on both sides. actives 2% (n = 130,000);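 active means signal ratio slope over the read window, or its plate-corrected B-score, at least 3 SD from the plate mean, either direction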;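 further: B-score of the F/F0 ratio slope over 7 to 12 s after thallium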
DTT redox prof = compounds producing H2O2 with reducing agent – biochemical, NIH compound library profiling, artefact control for MLSCN library redox annotation, primary screen; DTT-dependent redox cycling H2O2, phenol red/HRP absorbance; 100% = 100 µM peroxide control, 0% = buffer; activation, % at 10 µM; actives 0.03% (n = 200,000); AID 878, 2007;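 active means activation of at least 50% relative to the plate's high and low controls in the primary single-dose screen; inactive means activation below 50%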;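 further: compound incubated with DTT at 0.8 mM final as the reducing agent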
KCC2 sec1 = KCC2 modulators in sodium-free buffer, confirmation, cell-based, HEK293 KCC2, thallium flux, secondary assay; shares compounds with KCC2 mod; AID 1713, 2009; normalised thallium flux (F/F0 slope) at 10 µM; FluoZin2 fluorescence; stronger effect = higher value; actives 15% (n = 3,700);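 active means thallium flux slope above the same plate's solvent-only control mean plus 3 SD; inconclusive means the two replicate wells disagree; inactive means no significant difference from solvent-only control wells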
KCC2 bumet counter = thallium flux persisting under bumetanide in KCC2 cells, confirmation, counter-screen for KCC2 modulator project, cell-based, HEK293 KCC2, FluoZin2, secondary assay 3; AID 1714, 2009; HEK293-KCC2 + bumetanide/ouabain; stronger effect = higher value; shares compounds with KCC2 mod; actives 49% (n = 3,700); normalized thallium flux at 10 µM;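 active means thallium entry rate above the same plate's blocked-transporter control wells by more than 3 SD; inconclusive means the two repeat wells disagree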;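 further: raw slope of fluorescence over initial fluorescence between 10 and 20 s after thallium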
KCC2 secondary2 = KCC2 modulators without ouabain present, confirmation, cell-based, HEK293 KCC2, thallium flux, FluoZin2, secondary assay 2; shares compounds with KCC2 mod; thallium flux FluoZin2 fluorescence; actives lie on both sides; F/F0 rise rate, 10–20 s post-thallium; normalized thallium flux at 10 µM; actives 23% (n = 3,700);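 active means thallium flux slope more than 3 SD above or below the plate's solvent-only control mean, mostly below; inconclusive means the two repeat wells disagreed; inactive means no significant shift from solvent-only controls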;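 further: raw slope with 0.1% DMSO as baseline and bumetanide as block control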
HEK293 Tl flux = thallium flux modulation in parental HEK cells, confirmation, counter-screen for KCC2 modulator project, cell-based, counterscreen 1. shares compounds with KCC2 mod. HEK293 parental cells, thallium flux FluoZin2, ouabain; baseline-ratio fluorescence slope, 10–20 s after thallium. thallium flux rate (normalised fluorescence) at 10 µM. actives 46% (n = 3,700). AID 1716, 2009;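 active means thallium flux rate significantly above the same plate's solvent-only control wells, beyond their mean plus 3 SD; inconclusive means the two replicate wells gave conflicting results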
KCC2 retest ouab = KCC2 inhibitors and activators, ouabain retest, confirmation, HEK-KCC2 cells; shares compounds with KCC2 mod; HEK293-KCC2, thallium flux FluoZin2 fluorescence; bidirectional: low = inhibitor, high = activator; raw Tl+ flux slope (below DMSO = inhibition, above = activation) at 10 µM; actives 48% (n = 3,700); AID 1717, 2009;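 active means thallium flux slope beyond 3 SD from same-plate DMSO control mean in most replicates, usually higher, sometimes lower; inconclusive means repeat tests gave conflicting results; inactive means no significant difference from controls in most replicates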;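 further: slope of initial-normalized fluorescence between seconds 10 and 20 after thallium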
HEK293 Tl flux2 = native HEK Tl+ uptake effects, second counter-screen – HEK cells, counterscreen 2, counter-screen for KCC2 modulator project, confirmation; AID 1718, 2009; shares compounds with KCC2 mod; actives 33% (n = 3,700); thallium flux slope at 10 µM; HEK293 parental, thallium flux FluoZin-2 fluorescence slope;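 active means thallium flux slope above the same plate's solvent-control mean plus 3 SD in both duplicate wells; inconclusive means duplicate wells that disagreed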;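 further: run without ouabain in cells lacking the KCC2 cotransporter; slope of fluorescence scaled to its starting value between 10 and 20 s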
* hit, by the source's call; ? = inconclusive; nt = not tested or not shown.

SMILES | KCC2 mod | bCat nuc transl | MT stabilize HCS | ROMK mod | DTT redox prof | KCC2 sec1 | KCC2 bumet counter | KCC2 secondary2 | HEK293 Tl flux | KCC2 retest ouab | HEK293 Tl flux2
CN1C(=O)C(N=Nc2ccccc2C(=O)O)N(C)C1=S (stereo not drawn) | -4.7* | 1 | 7 | -0.13 | -2 | 0.0073 | 0.0017* | ? | 0.0054* | 0.015* | 0.0095
CCNC(=O)Nc1ccc(OC)cc1OC | 2.1 | -4 | 5 | nt | 0 | nt | nt | nt | nt | nt | nt
COC(=O)c1sc(NC(=O)c2ccco2)nc1C | 0.59 | -2 | 2 | nt | 0 | nt | nt | nt | nt | nt | nt
Clc1ccccc1N=C1NN=C(c2cccs2)CS1 | -0.096 | -1 | 2 | -0.94 | 0 | nt | nt | nt | nt | nt | nt
COc1ccc(C(C)=O)cc1COC(=O)C(CO)NS(=O)(=O)c1ccc(Br)cc1 (stereo not drawn) | -0.5 | -1 | 4 | -1.3 | -1 | nt | nt | nt | nt | nt | nt
O=C1CC(O)(C(F)F)Oc2ccc3ccccc3c21 (stereo not drawn) | 2.7 | -4 | 2 | nt | 2 | nt | nt | nt | nt | nt | nt
CC(C)c1ccc(CNC(=O)C(=O)Nc2nccs2)cc1 | 12* | 1 | 2 | 0.0014 | -1 | ? | 0.019* | 0.035 | 0.019* | ? | 0.016*
CCOc1cc(CNCC(C)C)c(Cl)cc1OCC(=O)Nc1ccccc1 | -0.15 | -4 | 3 | -0.36 | -1 | nt | nt | nt | nt | nt | nt
N#Cc1c(Cl)cccc1Oc1ccc(S(=O)(=O)Nc2ccccc2)cc1 | -0.78 | 1 | nt | nt | nt | nt | nt | nt | nt | nt | nt
O=C(CSc1nnc(Cc2ccccc2)o1)c1ccc(F)cc1 | -4.3* | 0 | nt | nt | nt | 0.005 | ? | 0.022* | 0.0074 | ? | 0.01
COc1ccc(CNC(=O)CN(C2CCCCC2)S(C)(=O)=O)cc1 | -0.11 | 1 | 4 | nt | -1 | nt | nt | nt | nt | nt | nt
O=C(CCNC(=O)Cn1ccc2ccccc2c1=O)NCCN1CCN(c2cccc(Cl)c2)CC1 | 4.6* | -1 | 3 | nt | -2 | 0.0059 | 0.0042 | 0.03 | 0.0077 | 0.019 | 0.01
CCn1c(-c2ccco2)n[nH]c1=S | 0.043 | nt | 3 | 0.62 | 1 | nt | nt | nt | nt | nt | nt
COc1ccc(Oc2cnn(-c3ccccc3)c(=O)c2Br)cc1 | -0.95 | -2 | 2 | 0.16 | 0 | nt | nt | nt | nt | nt | nt
C/C(=N\NC(=O)c1c(Cl)c(C)nn1C)c1ccc(NC(=O)COc2ccc(Cl)cc2C)cc1 | -0.14 | -3 | 5 | nt | -5 | nt | nt | nt | nt | nt | nt
COC(=O)c1sccc1NC(=S)NCc1ccc(Cl)cc1 | 160* | 1 | nt | nt | nt | 0.07* | 0.16* | 0.058* | ? | 0.12* | 0.058*
S=c1[nH]nc(COc2ccc(Cl)cc2)n1Cc1ccco1 | 10* | 0 | 6 | -0.12 | -2 | 0.0096 | 0.057* | 0.029 | 0.012* | 0.028* | ?
O=C(Nc1ccc(O)cc1)/C(=C\c1ccncc1)NC(=O)c1ccccc1 | -0.6 | 0 | 1 | 0.92 | -2 | nt | nt | nt | nt | nt | nt
Cc1ccc2nc(N/C(=N/S(=O)(=O)c3ccc(F)cc3)c3ccccc3)sc2c1 | 4.5* | -3 | 4 | 0.0015 | 0 | 0.0095 | 0.0067 | 0.031 | ? | 0.019 | ?
CCn1ncc(Cl)c1C(=O)NC(=S)Nc1c(C)cc(C)cc1[N+](=O)[O-] | 85* | -2 | 2 | 0.55 | 0 | 0.033* | 0.15* | 0.044* | 0.076* | 0.072* | 0.026*
O=C(NCC(c1cccs1)N1CCOCC1)c1ccccc1NS(=O)(=O)c1ccc(Cl)c([N+](=O)[O-])c1 (stereo not drawn) | -3.6* | 0 | 6 | nt | 0 | 0.007 | 0.0048 | 0.026* | 0.0061* | 0.016* | ?
CCOC(=O)Cn1nnnc1C(C(C)C)N(Cc1cccs1)Cc1cc2cc(C)ccc2[nH]c1=O (stereo not drawn) | nt | -1 | 2 | -0.38 | 0 | 0.0062 | 0.0045 | 0.028 | 0.0075 | 0.019 | 0.011
CCCCNC(=O)CS(=O)Cc1nc(-c2ccc(C)cc2)oc1C (stereo not drawn) | nt | 0 | 6 | nt | -1 | nt | nt | nt | nt | nt | nt
C/C(=N\NC(=S)NC1CCCCC1)c1cccs1 | 57* | 0 | 2 | nt | 0 | 0.0048 | 0.053* | 0.043* | 0.027* | 0.048* | 0.029*
Cc1cc(NC(=O)NN2CCOCC2)nn1-c1c(Cl)cccc1Cl | 1.4 | -3 | nt | nt | nt | nt | nt | nt | nt | nt | nt
SMILES | KCC2 mod | bCat nuc transl | MT stabilize HCS | ROMK mod | DTT redox prof | KCC2 sec1 | KCC2 bumet counter | KCC2 secondary2 | HEK293 Tl flux | KCC2 retest ouab | HEK293 Tl flux2
COc1cc(OC)c(C(=O)/C=C/c2ccccc2)c(O)c1O | -1.5* | 10 | nt | nt | nt | 0.0059 | ? | 0.026* | 0.007 | ? | 0.011
CN=c1scc(C)n1/N=C/c1ccc(O)cc1 | -0.076 | -6 | 2 | nt | 1 | nt | nt | nt | nt | nt | nt
CCOc1ccccc1N1CCN(C(=O)/C=C/c2cccc([N+](=O)[O-])c2)CC1 | -3.8* | -4 | 3 | nt | 0 | 0.0054 | 0.0048 | 0.027* | 0.0057* | 0.017* | ?
Cc1cc(C)n2c(=O)c3ccc(Cl)cc3nc2c1C#N | -1.3 | -2 | 3 | 2.5 | 0 | nt | nt | nt | nt | nt | nt
CCOC(=O)NC(=S)Nc1ccc(C(C)(C)C)cc1Br | 49* | -1 | nt | nt | nt | 0.0075 | 0.046* | 0.042* | 0.046* | 0.052* | 0.022*
COc1ccc(S(=O)(=O)NCC2CCCN(C(=O)c3ccccc3)C2)cc1 (stereo not drawn) | 0.062 | 0 | 2 | 0.18 | 0 | nt | nt | nt | nt | nt | nt
O=C(CSc1nc2ccccc2n1CCc1ccccc1)NC1CCS(=O)(=O)C1 (stereo not drawn) | 7.2* | -4 | 2 | nt | 1 | 0.01 | 0.021* | 0.031 | 0.011* | 0.028* | 0.011*
